In brackets after ≈: the same amount, converted by molar mass. Activity calls are given as the source filed them. The calls are words filed in the database; no cut-off is given here.
Assays:
Escherichia coli [1] = experiment: Antibacterial activity against Escherichia coli ATCC 25922 after 24 hrs by disc diffusion method; assay type: functional; settings: ATCC 25922, 24 h
Outline: (§1)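 Bacterial strains tested on discs at each concentration, placed in triplicate in nutrient agar seeded with fresh bacteria; incubated 37 °C for 24 h. Ciprofloxacin served as reference, with solvent and growth controls. Zones of inhibition and MICs were recorded.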

Pseudomonas aeruginosa [2] = experiment: Antibacterial activity against Pseudomonas aeruginosa ATCC 27853 at >50 ug/ml after 24 hrs by disc diffusion method; assay type: functional, organism-based; outline: as §1
Aspergillus fumigatus [3] = experiment: Antifungal activity against Aspergillus fumigatus NCIM 902 at 10 ug/ml after 2 to 3 days by serial plate dilution method; assay type: functional; settings: read-out: IZ
Outline: (§2)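 For the fungal lawn, a loopful of each strain was suspended in 3 ml normal saline and spread on agar plates. Excess suspension was decanted and the plates were dried 1 h at 37 °C. Wells were punched and labeled. Plates, including a triplicate control, were held at 37 °C for 2–3 days. Zones of inhibition and MIC were recorded against fluconazole as standard.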

Staphylococcus aureus [4] = experiment: Antibacterial activity against Staphylococcus aureus ATCC 25923 at >50 ug/ml after 24 hrs by disc diffusion method; assay type: functional, organism-based; outline: as §1
Aspergillus fumigatus [5] = experiment: Antifungal activity against Aspergillus fumigatus NCIM 902 after 2 to 3 days by serial plate dilution method; assay type: functional; outline: as §2
Aspergillus niger [6] = experiment: Antifungal activity against Aspergillus niger NCIM 617 at 10 ug/ml after 2 to 3 days by serial plate dilution method; assay type: functional; settings: read-out: IZ; outline: as §2
Bacillus subtilis [7] = experiment: Antibacterial activity against Bacillus subtilis ATCC 11774 at 15 ug/ml after 24 hrs by disc diffusion method; assay type: functional; settings: ATCC 11774, 24 h, read-out: IZ; outline: as §1
Candida albicans [8] = experiment: Antifungal activity against Candida albicans NCIM 300 at 10 ug/ml after 2 to 3 days by serial plate dilution method; assay type: functional; settings: read-out: IZ; outline: as §2
Aspergillus flavus [9] = experiment: Antifungal activity against Aspergillus flavus NCIM 524 at 10 ug/ml after 2 to 3 days by serial plate dilution method; assay type: functional; settings: read-out: IZ; outline: as §2
Candida albicans [10] = experiment: Antifungal activity against Candida albicans NCIM 300 after 2 to 3 days by serial plate dilution method; assay type: functional; outline: as §2
Aspergillus niger [11] = experiment: Antifungal activity against Aspergillus niger NCIM 617 after 2 to 3 days by serial plate dilution method; assay type: functional; outline: as §2
Bacillus subtilis [12] = experiment: Antibacterial activity against Bacillus subtilis ATCC 11774 after 24 hrs by disc diffusion method; assay type: functional; settings: ATCC 11774, 24 h; outline: as §1
Aspergillus flavus [13] = experiment: Antifungal activity against Aspergillus flavus NCIM 524 after 2 to 3 days by serial plate dilution method; assay type: functional; outline: as §2
Escherichia coli [14] = experiment: Antibacterial activity against Escherichia coli ATCC 25922 at 10 ug/ml after 24 hrs by disc diffusion method; assay type: functional; settings: ATCC 25922, 24 h, read-out: IZ; outline: as §1
Staphylococcus aureus [15] = experiment: Antibacterial activity against Staphylococcus aureus ATCC 25923 at 10 ug/ml after 24 hrs by disc diffusion method; assay type: functional; settings: ATCC 25923, 24 h, read-out: IZ; outline: as §1
Staphylococcus aureus [16] = experiment: Antibacterial activity against Staphylococcus aureus ATCC 25923 at after 24 hrs by disc diffusion method; assay type: functional; settings: ATCC 25923, 24 h; outline: as §1
Pseudomonas aeruginosa [17] = experiment: Antibacterial activity against Pseudomonas aeruginosa ATCC 27853 at 10 ug/ml after 24 hrs by disc diffusion method; assay type: functional; settings: ATCC 27853, 24 h, read-out: IZ; outline: as §1
Pseudomonas aeruginosa [18] = experiment: Antibacterial activity against Pseudomonas aeruginosa ATCC 27853 after 24 hrs by disc diffusion method; assay type: functional; settings: ATCC 27853, 24 h; outline: as §1
Bacillus subtilis [19] = experiment: Antibacterial activity against Bacillus subtilis ATCC 11774 at >50 ug/ml after 24 hrs by disc diffusion method; assay type: functional, organism-based; outline: as §1
Candida albicans [20] = experiment: Antifungal activity against Candida albicans NCIM 300 at >50 ug/ml after 2 to 3 days by serial plate dilution method; assay type: functional, organism-based; outline: as §2

Row | SMILES | MIC (Escherichia coli [1]) [µg/mL] | Activity (Pseudomonas aeruginosa [2]) | zone of inhibition at 10 µg/mL (Aspergillus fumigatus [3]) [mm] | Activity (Staphylococcus aureus [4]) | MIC (Aspergillus fumigatus [5]) [µg/mL] | zone of inhibition at 10 µg/mL (Aspergillus niger [6]) [mm] | zone of inhibition at 15 µg/mL (Bacillus subtilis [7]) [mm] | zone of inhibition at 10 µg/mL (Candida albicans [8]) [mm] | zone of inhibition at 10 µg/mL (Aspergillus flavus [9]) [mm] | MIC (Candida albicans [10]) [µg/mL] | MIC (Aspergillus niger [11]) [µg/mL] | MIC (Bacillus subtilis [12]) [µg/mL] | MIC (Aspergillus flavus [13]) [µg/mL] | zone of inhibition at 10 µg/mL (Escherichia coli [14]) [mm] | zone of inhibition at 10 µg/mL (Staphylococcus aureus [15]) [mm] | MIC (Staphylococcus aureus [16]) [µg/mL] | zone of inhibition at 10 µg/mL (Pseudomonas aeruginosa [17]) [mm] | MIC (Pseudomonas aeruginosa [18]) [µg/mL] | Activity (Bacillus subtilis [19]) | Activity (Candida albicans [20])
1 | O=C1CCC(=O)N1CC(=O)N1c2ccccc2Sc2ccccc21 | 10 (≈ 29.6 µM) | inactive | 19 | inactive | 20 (≈ 59.1 µM) | 19 | 18 | 17 | 24 | 15 (≈ 44.3 µM) | 20 (≈ 59.1 µM) | 15 (≈ 44.3 µM) | 15 (≈ 44.3 µM) | 24 | – | – | – | – | – | –
2 | O=C1c2ccccc2C(=O)N1CC(=O)N1c2ccccc2Sc2ccccc21 | 10 (≈ 25.9 µM) | inactive | 20 | – | 15 (≈ 38.8 µM) | 23 | 17 | 17 | 22 | 10 (≈ 25.9 µM) | 10 (≈ 25.9 µM) | 15 (≈ 38.8 µM) | 10 (≈ 25.9 µM) | 22 | 20 | 10 (≈ 25.9 µM) | – | – | – | –
3 | O=C1CCC(=O)N1CC(=O)N1c2ccccc2Sc2ccc(Cl)cc21 | 15 (≈ 40.2 µM) | – | 18 | – | 20 (≈ 53.6 µM) | 23 | 14 | 13 | 12 | 25 (≈ 67.1 µM) | 20 (≈ 53.6 µM) | 30 (≈ 80.5 µM) | 25 (≈ 67.1 µM) | 16 | 12 | 30 (≈ 80.5 µM) | 16 | 15 (≈ 40.2 µM) | – | –
4 | O=C1C=CC(=O)N1CC(=O)N1c2ccccc2Sc2ccccc21 | 10 (≈ 29.7 µM) | – | 15 | – | 20 (≈ 59.5 µM) | 17 | 16 | 17 | 18 | 20 (≈ 59.5 µM) | 20 (≈ 59.5 µM) | 15 (≈ 44.6 µM) | 20 (≈ 59.5 µM) | 20 | 15 | 15 (≈ 44.6 µM) | 17 | 15 (≈ 44.6 µM) | – | –
5 | CC(=O)c1ccc2c(c1)N(C(=O)CN1C(=O)c3ccccc3C1=O)c1ccccc1S2 | 10 (≈ 23.3 µM) | inactive | 19 | – | 15 (≈ 35 µM) | 25 | 16 | 14 | 22 | 10 (≈ 23.3 µM) | 10 (≈ 23.3 µM) | 15 (≈ 35 µM) | 10 (≈ 23.3 µM) | 21 | 19 | 10 (≈ 23.3 µM) | – | – | – | –
6 | O=C1C=CC(=O)N1CC(=O)N1c2ccccc2Sc2ccc(C(F)(F)F)cc21 | 10 (≈ 24.7 µM) | – | 10 | inactive | 30 (≈ 74.2 µM) | 19 | 17 | 19 | 19 | 20 (≈ 49.5 µM) | 20 (≈ 49.5 µM) | 15 (≈ 37.1 µM) | 20 (≈ 49.5 µM) | 19 | – | – | 19 | 15 (≈ 37.1 µM) | – | –
7 | CC(=O)c1ccc2c(c1)N(C(=O)CN1C(=O)CCC1=O)c1ccccc1S2 | 10 (≈ 26.3 µM) | inactive | 13 | inactive | 15 (≈ 39.4 µM) | 26 | – | – | 20 | – | 20 (≈ 52.6 µM) | – | 25 (≈ 65.7 µM) | 24 | – | – | – | – | inactive | inactive
8 | OC(Cn1cncn1)(Cn1cncn1)c1ccc(F)cc1F [FLUCONAZOLE] | – | – | 20 | – | 10 (≈ 32.7 µM) | 23 | – | 21 | 24 | 10 (≈ 32.7 µM) | 10 (≈ 32.7 µM) | – | 10 (≈ 32.7 µM) | – | – | – | – | – | – | –
9 | O=C1c2ccccc2C(=O)N1CC(=O)N1c2ccccc2Sc2ccc(Cl)cc21 | 10 (≈ 23.8 µM) | – | 19 | – | 10 (≈ 23.8 µM) | 24 | 13 | 18 | 21 | 10 (≈ 23.8 µM) | 10 (≈ 23.8 µM) | 30 (≈ 71.3 µM) | 10 (≈ 23.8 µM) | 23 | 19 | 10 (≈ 23.8 µM) | 18 | 10 (≈ 23.8 µM) | – | –
10 | O=C1CCC(=O)N1CC(=O)N1c2ccccc2Sc2ccc(C(F)(F)F)cc21 | 20 (≈ 49.2 µM) | – | 19 | – | 15 (≈ 36.9 µM) | 21 | 14 | 19 | 23 | 20 (≈ 49.2 µM) | 20 (≈ 49.2 µM) | 25 (≈ 61.5 µM) | 10 (≈ 24.6 µM) | 21 | 18 | 15 (≈ 36.9 µM) | 19 | 15 (≈ 36.9 µM) | – | –
11 | O=C(O)c1cn(C2CC2)c2cc(N3CCNCC3)c(F)cc2c1=O [CIPROFLOXACIN] | – | – | – | – | – | – | 22 | – | – | – | – | 10 (≈ 30.2 µM) | – | – | 21 | 10 (≈ 30.2 µM) | 23 | 10 (≈ 30.2 µM) | – | –
12 | O=C1C=CC(=O)N1CC(=O)N1c2ccccc2Sc2ccc(Cl)cc21 | 10 (≈ 27 µM) | – | 16 | – | 20 (≈ 53.9 µM) | 18 | – | 17 | 15 | 20 (≈ 53.9 µM) | 20 (≈ 53.9 µM) | – | 20 (≈ 53.9 µM) | 20 | 18 | 15 (≈ 40.5 µM) | 17 | 15 (≈ 40.5 µM) | inactive | –
